Assay results: ChEMBL document CHEMBL1139087, “Structure-activity relationships of 3-aminoquinazolinediones, a new class of bacterial type-2 topoisomerase (DNA gyrase and topo IV) inhibitors” (Bioorg Med Chem Lett, 2007)
≈ marks a conversion by molar mass, not a printed value.

What was measured:
Streptococcus pyogenes = test: Antibacterial activity against Streptococcus pyogenes C-203 SP1-1; type: functional
Method in brief: (§1)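 MIC (μg/mL) by standard broth microtitration dilution following NCCLS M7-A5 for aerobically growing bacteria. Panel: Gram-negative E. coli MC4100 (wild-type) and E. coli Tol C (membrane efflux-pump deficient); Gram-positive Enterococcus faecalis, Staphylococcus aureus and Streptococcus pyogenes.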

Escherichia coli [1] = test: Antibacterial activity against Escherichia coli MC4100 EC2026; type: functional; method in brief: as §1
[2] = Inhibition of Escherichia coli H560 DNA gyrase assessed as DNA cleavage
Escherichia coli [3] = test: Antibacterial activity against membrane efflux-pump deficient Escherichia coli Tol C EC2549; type: functional; method in brief: as §1
Enterococcus faecalis = test: Antibacterial activity against Enterococcus faecalis MGH-2 EF1-1; type: functional; method in brief: as §1
Staphylococcus aureus = test: Antibacterial activity against Staphylococcus aureus UC-76 SA-1; type: functional; method in brief: as §1

| SMILES | MIC (Streptococcus pyogenes) [mg/L] | MIC (Escherichia coli [1]) [mg/L] | IC50 [2] [µM] | MIC (Escherichia coli [3]) [mg/L] | MIC (Enterococcus faecalis) [mg/L] | MIC (Staphylococcus aureus) [mg/L] |
| --- | --- | --- | --- | --- | --- | --- |
| NC1CCN(c2c(F)c(F)c3c(=O)n(N)c(=O)n(C4CC4)c3c2F)C1 (stereo not given) | 16 (≈ 45 µM) | 2 (≈ 5.63 µM) | 3 | 0.5 (≈ 1.41 µM) | 32 (≈ 90.1 µM) | 16 (≈ 45 µM) |
| CN[C@H]1CCN(c2c(F)cc3c(=O)n(NC)c(=O)n(C4CC4)c3c2Cl)C1 | > 64 | > 64 |  | 8 (≈ 21 µM) | > 64 | > 64 |
| N[C@H]1CCN(c2cc3c(cc2F)c(=O)n(N)c(=O)n3C2CC2)C1 | 16 (≈ 50.1 µM) | 8 (≈ 25.1 µM) | 1.6 | 1 (≈ 3.13 µM) | 32 (≈ 100 µM) | 64 (≈ 200 µM) |
| NC1CCN(c2cc(F)c3c(=O)n(N)c(=O)n(C4CC4)c3c2F)C1 (stereo not given) | > 64 | 32 (≈ 94.9 µM) | 17 | 4 (≈ 11.9 µM) | > 64 | > 64 |
| CC(C)n1c(=O)n(N)c(=O)c2cc(F)c(N3CCC(N)C3)c(Cl)c21 (stereo not given) | > 64 | > 64 | 98 | > 64 | > 64 | > 64 |
| CCn1c(=O)n(N)c(=O)c2cc(F)c(N3CC[C@H](N)C3)cc21 | > 64 | 64 (≈ 208 µM) | 35 | 16 (≈ 52.1 µM) | > 64 | > 64 |
| NC1CCN(c2c(F)cc3c(=O)n(N)c(=O)n(C4CCC4)c3c2Cl)C1 (stereo not given) | > 64 | 16 (≈ 43.5 µM) | 23 | 2 (≈ 5.44 µM) | > 64 | > 64 |
| Nc1c(F)c(N2CCC(N)C2)c(F)c2c1c(=O)n(N)c(=O)n2C1CC1 (stereo not given) | 32 (≈ 90.8 µM) | 8 (≈ 22.7 µM) | 21 | 1 (≈ 2.84 µM) | 64 (≈ 182 µM) | 32 (≈ 90.8 µM) |
| COc1c(N2CCC(N)C2)c(F)cc2c(=O)n(N)c(=O)n(C3CC3)c12 (stereo not given) | 4 (≈ 11.4 µM) | 4 (≈ 11.4 µM) | 4.3 | 0.5 (≈ 1.43 µM) | 8 (≈ 22.9 µM) | 8 (≈ 22.9 µM) |
| NC1CCN(c2c(F)cc3c(=O)n(N)c(=O)n(-c4ccc(F)cc4F)c3c2Cl)C1 (stereo not given) | > 64 | > 64 | > 100 | 64 (≈ 150 µM) | > 64 | > 64 |
| CN[C@H]1CCN(c2c(F)cc3c(=O)n(N)c(=O)n(C4CC4)c3c2Cl)C1 | 8 (≈ 21.8 µM) | 4 (≈ 10.9 µM) | 6.1 | 0.5 (≈ 1.36 µM) | 16 (≈ 43.5 µM) | 16 (≈ 43.5 µM) |
| O=C(O)c1cn(C2CC2)c2cc(N3CCNCC3)c(F)cc2c1=O [CIPROFLOXACIN] | 2 (≈ 6.04 µM) |  |  |  | 0.4 (≈ 1.21 µM) | 4 (≈ 12.1 µM) |
| N[C@H]1CCN(c2cc3c(cc2F)c(=O)n(N)c(=O)n3CC2CC2)C1 | > 64 | > 64 | 20 | 8 (≈ 24 µM) | > 64 | > 64 |
| CC(=O)Nn1c(=O)c2cc(F)c(N3CCC(N)C3)c(Cl)c2n(C2CC2)c1=O (stereo not given) | > 64 | 64 (≈ 162 µM) | 10 | 2 (≈ 5.05 µM) | > 64 | > 64 |
| NC1CCN(c2c(F)cc3c(=O)n(N)c(=O)n(C4CC4)c3c2F)C1 (stereo not given) | 4 (≈ 11.9 µM) | 2 (≈ 5.93 µM) | 1.3 | 0.25 (≈ 0.741 µM) | 8 (≈ 23.7 µM) | 8 (≈ 23.7 µM) |
| CCOc1c(N2CCC(N)C2)c(F)cc2c(=O)n(N)c(=O)n(C3CC3)c12 (stereo not given) | 64 (≈ 176 µM) | 32 (≈ 88.1 µM) | 11 | 4 (≈ 11 µM) | > 64 | > 64 |

Other lines, results leading:

| MIC (Streptococcus pyogenes) [mg/L] | MIC (Escherichia coli [1]) [mg/L] | IC50 [2] [µM] | MIC (Escherichia coli [3]) [mg/L] | MIC (Enterococcus faecalis) [mg/L] | MIC (Staphylococcus aureus) [mg/L] | SMILES |
| --- | --- | --- | --- | --- | --- | --- |
| 0.03 (≈ 0.0799 µM) | 2 (≈ 5.33 µM) | 0.24 | 0.03 (≈ 0.0799 µM) | 0.06 (≈ 0.16 µM) | 0.06 (≈ 0.16 µM) | Cc1c(F)c(N2CC[C@@H]([C@H](C)N)C2)c(C)c2c1c(=O)n(N)c(=O)n2C1CC1 |
| 0.015 (≈ 0.0415 µM) | 1 (≈ 2.77 µM) | 0.2 | 0.03 (≈ 0.083 µM) | 0.06 (≈ 0.166 µM) | 0.06 (≈ 0.166 µM) | Cc1c(N2CC[C@@H]([C@H](C)N)C2)c(F)cc2c(=O)n(N)c(=O)n(C3CC3)c12 |
| 0.13 (≈ 0.353 µM) | 4 (≈ 10.9 µM) | 0.3 | 0.25 (≈ 0.68 µM) | 0.25 (≈ 0.68 µM) | 0.5 (≈ 1.36 µM) | NCC1CCN(c2c(F)cc3c(=O)n(N)c(=O)n(C4CC4)c3c2Cl)C1 (stereo not given) |
| 0.25 (≈ 0.608 µM) | 64 (≈ 156 µM) | 8.2 | 1 (≈ 2.43 µM) | 1 (≈ 2.43 µM) | 1 (≈ 2.43 µM) | Cc1c(N2CC[C@@H]([C@H](C)N)C2)c(F)c(C(F)F)c2c(=O)n(N)c(=O)n(C3CC3)c12 |
| 2 (≈ 5.2 µM) | 16 (≈ 41.6 µM) | 1.2 | 0.5 (≈ 1.3 µM) | 4 (≈ 10.4 µM) | 4 (≈ 10.4 µM) | NCC1CCN(c2c(Cl)cc3c(=O)n(N)c(=O)n(C4CC4)c3c2Cl)C1 (stereo not given) |
| 4 (≈ 10.3 µM) | 8 (≈ 20.7 µM) | 5.2 | 0.25 (≈ 0.645 µM) | 32 (≈ 82.6 µM) | 32 (≈ 82.6 µM) | N[C@H]1CCN(c2c(F)cc3c(=O)n(N)c(=O)n(C4CC4)c3c2C(F)(F)F)C1 |
| 0.5 (≈ 1.5 µM) | 1 (≈ 3 µM) | 0.1 | 0.06 (≈ 0.18 µM) | 2 (≈ 6 µM) | 4 (≈ 12 µM) | Cc1c(N2CCC(N)C2)c(F)cc2c(=O)n(N)c(=O)n(C3CC3)c12 (stereo not given) |
| 2 (≈ 5.65 µM) | 0.5 (≈ 1.41 µM) | 0.4 | 0.13 (≈ 0.367 µM) | 4 (≈ 11.3 µM) | 2 (≈ 5.65 µM) | N[C@H]1CCN(c2c(F)cc3c(=O)n(N)c(=O)n(C4CC4)c3c2Cl)C1 |
